Experimental data of several laboratories.
Lines come from different studies, so protocols differ.
Target: Serine/threonine-protein kinase OSR1 (OXSR1, Homo sapiens, UniProt O95747)

Compound	assay	setting	measurement	result
Cc1cc(O)c(-c2ccc([C@@H](C)CN(C)C)cc2)c2c1[nH]c(=O)c1sccc12	enzyme activity, inhibitor	0.1 µM	inhibition	6.5%
C[C@H]1CC[C@H](n2c3cnccc3c3cnc(Nc4ccc5c(n4)CCN(C(=O)CO)C5)nc32)CC1	cell-free assay	1 µM	remaining signal	100%
CC(C)S(=O)(=O)c1ccc2nccc(Nc3ccc4sc(C5CCCC5)nc4c3)c2c1	enzyme activity, inhibitor	1 µM	activity vs control	108%
C#Cc1cc(-c2cc(Nc3nc(N[C@@H](C)c4ccc(F)cn4)ncc3Cl)n[nH]2)ccc1C=O	enzyme activity, inhibitor	0.2 µM	inhibition	18.2%
CO[C@@H]1[C@H](N(C)C(=O)c2ccccc2)C[C@H]2O[C@]1(C)n1c3ccccc3c3c4c(c5c6ccccc6n2c5c31)C(=O)NC4	enzyme activity, inhibitor	1 µM	inhibition	24%
Cc1ccc(NC(=O)c2ccnc(C(F)(F)F)c2)cc1-c1cc(OCCO)nc(N2CCOCC2)c1	binding	1 µM	remaining binding	89%
C=CC(=O)N1CCC([C@@H]2CCNc3c(C(N)=O)c(-c4ccc(Oc5ccccc5)cc4)nn32)CC1	enzyme activity, inhibitor	1 µM	inhibition	0%
CCCCC(=O)Nc1ccc(-c2ccc3ncn(CCC)c(=O)c3c2)cn1	binding, competition with immobilised ligand	0.5 µM	remaining binding	100%
